ChEMBL document CHEMBL5506013, “Mitochondria-Selective Dicationic Small-Molecule Ligand Targeting G-Quadruplex Structures for Human Colorectal Cancer Therapy” (J Med Chem, 2024)
Calls of active or inactive are those of the source. The calls are words filed in the database; no cut-off is given here.

Columns and labels:
Quadruplex DNA [1] = assay: Binding affinity to mito 78 G4 DNA (unknown origin) assessed as dissociation constant measured upto 450 secs by surface plasmon resonance assay; type: nucleic-acid assay
HCT-116 [2] = assay: Antiproliferative activity against human HCT-116 cells measured after 48 hrs by MTT assay; type: functional, cell-based; settings: HCT-116, 48 h
Procedure, shortened: (§1)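 Cells exposed to the ligands for 48 h. Viability was read by MTT, and the IC50 was derived from the response.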

HepG2 = assay: Antiproliferative activity against human HepG2 cells measured after 48 hrs by MTT assay; type: functional, cell-based; settings: HepG2, 48 h; procedure, shortened: as §1
MDA-MB-231 = assay: Antiproliferative activity against human MDA-MB-231 cells measured after 48 hrs by MTT assay; type: functional, cell-based; settings: MDA-MB-231, 48 h; procedure, shortened: as §1
Quadruplex DNA [3] = assay: Binding affinity to mito 0.5-15 G4 DNA (unknown origin) assessed as dissociation constant measured upto 150 secs by isothermal titration calorimetry assay; type: nucleic-acid assay
[4] = Drug localization in lysosome of living human HCT-116 cells assessed as colocalization at 4 uM incubated for 1 hr by lyso-tracker blue staining based analysis; type: ADME, subcellular; settings: hct-116, 1 h
[5] = Drug localization in endoplasmic reticulum of living human HCT-116 cells assessed as colocalization at 4 uM incubated for 1 hr by ER-tracker blue staining based analysis; type: ADME, subcellular; settings: hct-116, 1 h
Procedure, shortened: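 Live HCT116 cells co-stained with ligand and ER-Tracker Blue. Colocalization assessed by confocal imaging.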

HCT-116 [6] = assay: Downregulation of ND2 gene expression in human HCT-116 cells at 0 to 4 uM measured after 48 hrs by q-PCR analysis; type: functional, cell-based; settings: dose 0-4 µM
HCT-116 [7] = assay: Downregulation of ND1 mRNA level in human HCT-116 cells at 0 to 4 uM measured after 48 hrs by qRT-PCR analysis; type: functional, cell-based; settings: dose 0-4 µM
HCT-116 [8] = assay: Downregulation of COX2 mRNA level in human HCT-116 cells at 0 to 4 uM measured after 48 hrs by qRT-PCR analysis; type: functional, cell-based; settings: dose 0-4 µM
HFF-1 = assay: Downregulation of ND2 mRNA level in human HFF-1 cells at 0 to 4 uM measured after 48 hrs by qRT-PCR analysis; type: functional, cell-based; settings: dose 0-4 µM
HCT-116 [9] = assay: Induction of DNA damage in human HCT-116 assessed as increase in gammaH2AX level at upto 4 uM incubated for 72 hrs by Western blot analysis; type: functional, cell-based
Procedure, shortened: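 HCT116 cells treated with ligand at 0-4 uM for 72 h. Lysates immunoblotted for Lamin B1, p53, p21, p16, gamma-H2A.x, caspase-3 and cleaved caspase-3, with beta-actin as loading control.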

Quadruplex DNA [10] = assay: Binding affinity to mito 0.5-16 G4 DNA (unknown origin) assessed as increase in fluorescence intensity by fluorescence spectrophotometric analysis; type: nucleic-acid assay
Procedure, shortened: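 Oligonucleotides were pre-annealed at 95 °C for 10 min, then cooled slowly. Ligand (5 uM) was mixed with 20 uM DNA in buffer. Emission was collected over 550–800 nm, and enhancement was taken at 650 nm as F/F0.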

Quadruplex DNA [11] = assay: Binding affinity to mito 78 G4 DNA (unknown origin) assessed as increase in fluorescence intensity by fluorescence spectrophotometric analysis; type: nucleic-acid assay
Procedure, shortened: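 Fluorescence titration in buffer. Ligand at 5 uM mixed with 20 uM pre-annealed DNA (95 °C for 10 min, slow cooling). Emission collected at 550-800 nm and monitored at 650 nm. Result reported as fold enhancement F/F0 over ligand alone.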

Quadruplex DNA [12] = assay: Binding affinity to Mito 0.5-15 G4 DNA (unknown origin) assessed as change in melting temperature at 5 uM by circular dichroism spectroscopic analysis; type: nucleic-acid assay
[13] = Drug localization in mitochondria of human HCT-116 cells at upto 4 uM incubated for 1 hrs by mito-tracker deep red staining based live cell imaging analysis; type: ADME; settings: hct-116, 1 h
[14] = Drug localization in human HCT-116 cells by measuring red foci at 4 uM incubated for 1 hr in presence of DNA I by hoechst33342 staining based analysis; type: ADME, cell-based; settings: hct-116, 1 h
Procedure, shortened: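 Live HCT116 cells loaded with ligand 4 uM for 1 h and Hoechst33342 1 uM for 30 min, then fixed. Fixed cells digested with 200 units DNase I or RNase A for 3 h. Red foci imaged by confocal microscopy in 100 cells. Mean ± SEM, t test.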

HCT-116 [15] = assay: Downregulation of Ki67 expression level in human HCT-116 cells at upto 4 uM measured after 72 hrs by immunofluorescence analysis; type: functional, cell-based
Procedure, shortened: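 HCT116 cells treated with ligand at 0-4 uM for 72 h. Lamin B1 and Ki67 imaged by immunofluorescence (excitation 635 nm), or lamin B1 probed on Western blot with β-actin as loading control.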

HCT-116 [16] = assay: Induction of cell cycle arrest in human HCT-116 cells assessed as accumulation of cells at G0/G1 phase at 1 to 4 uM measured after 72 hrs by PI staining based flow cytometry analysis (reference value: 50.66%); type: functional; settings: dose 1-4 µM
Procedure, shortened: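 HCT116 cells treated at 0-4 uM for 72 h. Cell-cycle distribution measured by flow cytometry and G0/G1 percentage recorded.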

HCT-116 [17] = assay: Induction of apoptosis in human HCT-116 cells measured after 72 hrs by annexin V-BUV396 and 7-AAD staining based flow cytometry analysis; type: functional, cell-based; settings: dose <= 4.0 µM
Procedure, shortened: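 HCT116 cells treated at 0-4 uM for 72 h, stained with Annexin V-BUV396 and 7-AAD, and the apoptotic fraction quantified by flow cytometry.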

[18] = Toxicity in BALB/c nude mouse assessed as change in body weight at 5 mg/kg, iv administered every two days for 16 days; type: organism-based; settings: in vivo, 384 h, time 16 day
Procedure, shortened: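 Male Balb/c nude mice bearing HCT116 xenografts, 6 per group, given PBS or ligand 5 mg/kg intravenously every two days. Body weight tracked over 16 days.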

HCT-116 [19] = assay: Antitumor activity against human HCT-116 cells xenografted in Balb/c nude mouse model assessed as reduction in tumor weight at 5 mg/kg, iv administered every two days for 16 days relative to control; type: functional; set-up: scale not given: the % may be the effect or the level left; settings: time 16 day
Procedure, shortened: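 Male Balb/c nude mice carrying HCT116 xenografts, 6 per group. Dosing was intravenous every two days at 5 mg/kg, with a PBS-injected control group. Body weight and tumour growth were tracked. Tumours were excised and weighed after 16 days.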

HCT-116 [20] = assay: Antitumor activity against human HCT-116 cells xenografted in Balb/c nude mouse model assessed as inhibition of tumor cell proliferation at 5 mg/kg, iv administered every two days for 16 days by Ki67 staining based analysis; type: functional, organism-based; settings: time 16.0 day
Procedure, shortened: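 Tumours came from HCT116-xenografted male Balb/c nude mice given 5 mg/kg i.v. every two days, or PBS, for 16 days. Tumour tissue sections were stained by TUNEL for apoptosis and by Ki67 immunofluorescence for proliferation, then compared with the control group.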

[21] = Toxicity in BALB/c nude mouse assessed as change in white blood cell count at 5 mg/kg, iv administered every two days for 16 days; type: organism-based; settings: in vivo, 384 h, time 16 day
Procedure, shortened: (§2)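 HCT116 xenograft-bearing male Balb/c nude mice (6/group) dosed iv at 5 mg/kg every two days or with PBS. Whole blood collected at sacrifice on day 16 for hematology parameters.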

[22] = Toxicity in BALB/c nude mouse assessed as change in neutrophil count at 5 mg/kg, iv administered every two days for 16 days; type: organism-based; settings: in vivo, 384 h, time 16 day; procedure, shortened: as §2
[23] = Toxicity in BALB/c nude mouse assessed as change in red blood cell count at 5 mg/kg, iv administered every two days for 16 days; type: organism-based; settings: in vivo, 384 h, time 16 day; procedure, shortened: as §2
[24] = Toxicity in BALB/c nude mouse assessed as change in mean red blood cell hemoglobin content at 5 mg/kg, iv administered every two days for 16 days; type: organism-based; settings: in vivo, 384 h, time 16 day; procedure, shortened: as §2

C(=C\c1ccc2ccccc2[n+]1CCCCCCCC[n+]1c(/C=C/c2ccc(N3CCCCC3)cc2)ccc2ccccc21)/c1ccc(N2CCCCC2)cc1.[I-].[I-]
Kd (Quadruplex DNA [1]): 0.04 µM | IC50 (HCT-116 [2]): 3.4 µM | IC50 (HepG2): > 40 µM | IC50 (MDA-MB-231): 34.6 µM | Kd (Quadruplex DNA [3]): 0.06 µM | Drug uptake [4]: Not Active | Drug uptake [5]: Not Active | Activity (HCT-116 [6]): Active | Activity (HCT-116 [7]): Active | Activity (HCT-116 [8]): Active | Activity (HFF-1): Active | Activity (HCT-116 [9]): Active | Activity (Quadruplex DNA [10]): Active | Activity (Quadruplex DNA [11]): Active | ΔTm (Quadruplex DNA [12]): 3.6 °C | Drug uptake [13]: Active | Drug uptake [14]: Not Active | Activity (HCT-116 [15]): Active | Activity (HCT-116 [16]): 66.01% | Activity (HCT-116 [17]): Dose-Dependent Effect | Activity [18]: Non-Toxic | Activity (HCT-116 [19]): 70% | Activity (HCT-116 [20]): Active | Activity [21]: Non-Toxic | Activity [22]: Non-Toxic | Activity [23]: Non-Toxic | Activity [24]: Non-Toxic
